In ChEMBL document CHEMBL5247575 (J Med Chem, 2018):

Key:
[1] = tested on: Pseudomonas aeruginosa; experiment: Synergistic antibacterial activity against Pseudomonas aeruginosa 776 assessed as cefepime MIC at 4 ug/ml by broth microdilution method; assay type: functional; details: dose 4 µg/ml
[2] = tested on: Acinetobacter baumannii; experiment: Synergistic antibacterial activity against Acinetobacter baumannii PR323 producing OXA-24/40 assessed as meropenem MIC at 4 ug/ml by broth microdilution method; assay type: functional; details: dose 4 µg/ml
[3] = tested on: Klebsiella pneumoniae; experiment: Synergistic antibacterial activity against Klebsiella pneumoniae 972/1910 producing KPC-3 assessed as cefepime MIC at 4 ug/ml by broth microdilution method; assay type: functional; details: dose 4 µg/ml
[4] = tested on: Klebsiella pneumoniae; experiment: Synergistic antibacterial activity against Klebsiella pneumoniae 729/1679 producing KPC-3 assessed as cefepime MIC at 4 ug/ml by broth microdilution method; assay type: functional; details: dose 4 µg/ml
Method in brief: (§1)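 Broth microdilution per CLSI guidelines, using custom frozen panels. […] Each partner drug was also tested alone. MICs were run in triplicate and the modal value is reported.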

[5] = tested on: Pseudomonas aeruginosa; experiment: Synergistic antibacterial activity against Pseudomonas aeruginosa CL232 assessed as meropenem MIC at 4 ug/ml by broth microdilution method; assay type: functional; details: dose 4 µg/ml
[6] = tested on: Klebsiella pneumoniae; experiment: Synergistic antibacterial activity against Klebsiella pneumoniae 1354/2241 producing KPC-3 assessed as cefepime MIC at 4 ug/ml by broth microdilution method; assay type: functional; details: dose 4 µg/ml; method in brief: as §1
[7] = tested on: Acinetobacter baumannii; experiment: Synergistic antibacterial activity against Acinetobacter baumannii PR476 producing OXA-24/40 assessed as meropenem MIC at 4 ug/ml by broth microdilution method; assay type: functional; details: dose 4 µg/ml
[8] = tested on: Escherichia coli; experiment: Synergistic antibacterial activity against Escherichia coli DH10B transfected with pBC SK (-) PDC-3 assessed as cefepime MIC at 4 ug/ml by broth microdilution method; assay type: functional; details: dose 4 µg/ml; method in brief: as §1
[9] = tested on: Acinetobacter baumannii; experiment: Synergistic antibacterial activity against ADC deleted Acinetobacter baumannii transfected with pWH1266 OXA-23 assessed as meropenem MIC at 4 ug/ml by broth microdilution method; assay type: functional; details: dose 4 µg/ml
[10] = tested on: Klebsiella pneumoniae; experiment: Synergistic antibacterial activity against Klebsiella pneumoniae 977/1916 producing KPC-3 assessed as cefepime MIC at 4 ug/ml by broth microdilution method; assay type: functional; details: dose 4 µg/ml
[11] = tested on: Klebsiella pneumoniae; experiment: Synergistic antibacterial activity against Klebsiella pneumoniae 1315/2198 producing KPC-3 assessed as cefepime MIC at 4 ug/ml by broth microdilution method; assay type: functional; details: dose 4 µg/ml; method in brief: as §1
[12] = tested on: Pseudomonas aeruginosa; experiment: Synergistic antibacterial activity against Pseudomonas aeruginosa 715 assessed as meropenem MIC at 4 ug/ml by broth microdilution method; assay type: functional; details: dose 4 µg/ml
[13] = tested on: Klebsiella pneumoniae; experiment: Synergistic antibacterial activity against Klebsiella pneumoniae CAV 1543 producing OXA-48 assessed as meropenem MIC at 4 ug/ml by broth microdilution method; assay type: functional; details: dose 4 µg/ml
[14] = tested on: Klebsiella pneumoniae; experiment: Synergistic antibacterial activity against Klebsiella pneumoniae 1398/2291 producing KPC-3 assessed as cefepime MIC at 4 ug/ml by broth microdilution method; assay type: functional; details: dose 4 µg/ml; method in brief: as §1
[15] = tested on: Escherichia coli; experiment: Synergistic antibacterial activity against Escherichia coli DH10B transfected with pBC SK (-) KPC-2 assessed as cefepime MIC at 4 ug/ml by broth microdilution method; assay type: functional; details: dose 4 µg/ml
[16] = tested on: Escherichia coli; experiment: Antibacterial activity against Escherichia coli DH10B transfected with pBC SK (-) PDC-3 by broth microdilution method; assay type: functional
[17] = tested on: Pseudomonas aeruginosa; experiment: Synergistic antibacterial activity against Pseudomonas aeruginosa 795 assessed as meropenem MIC at 4 ug/ml by broth microdilution method; assay type: functional; details: dose 4 µg/ml
[18] = tested on: Acinetobacter baumannii; experiment: Synergistic antibacterial activity against ADC deleted Acinetobacter baumannii transfected with pWH1266 OXA-23 assessed as cefepime MIC at 4 ug/ml by broth microdilution method; assay type: functional; details: dose 4 µg/ml
[19] = tested on: Bacteria; experiment: Inhibition of bacteria ADC-7 assessed as half life using nitrocefin as substrate
[20] = tested on: Pseudomonas aeruginosa; experiment: Antibacterial activity against Pseudomonas aeruginosa CL232 by broth microdilution method; assay type: functional
[21] = tested on: Acinetobacter baumannii; experiment: Synergistic antibacterial activity against Acinetobacter baumannii PR381 producing OXA-24/40 assessed as meropenem MIC at 4 ug/ml by broth microdilution method; assay type: functional; details: dose 4 µg/ml
[22] = tested on: Klebsiella pneumoniae; experiment: Synergistic antibacterial activity against Klebsiella pneumoniae CAV 1636 producing OXA-181 assessed as meropenem MIC at 4 ug/ml by broth microdilution method; assay type: functional; details: dose 4 µg/ml
[23] = tested on: Klebsiella pneumoniae; experiment: Synergistic antibacterial activity against Klebsiella pneumoniae 440/1360 producing KPC-2 assessed as cefepime MIC at 4 ug/ml by broth microdilution method; assay type: functional; details: dose 4 µg/ml; method in brief: as §1
[24] = tested on: Bacteria; experiment: Inhibition of bacteria PDC-3 assessed as half life using nitrocefin as substrate
[25] = tested on: Klebsiella pneumoniae; experiment: Synergistic antibacterial activity against Klebsiella pneumoniae 972/1910 producing KPC-3 assessed as meropenem MIC at 8 ug/ml by broth microdilution method; assay type: functional; details: dose 8 µg/ml
[26] = tested on: Pseudomonas aeruginosa; experiment: Synergistic antibacterial activity against Pseudomonas aeruginosa 839 assessed as meropenem MIC at 8 ug/ml by broth microdilution method; assay type: functional; details: dose 8 µg/ml
[27] = tested on: Klebsiella pneumoniae; experiment: Synergistic antibacterial activity against Klebsiella pneumoniae 660/1568 producing KPC-3 assessed as cefepime MIC at 8 ug/ml by broth microdilution method; assay type: functional; details: dose 8 µg/ml; method in brief: as §1
[28] = tested on: Acinetobacter baumannii; experiment: Synergistic antibacterial activity against Acinetobacter baumannii PR363 producing OXA-23 assessed as meropenem MIC at 8 ug/ml by broth microdilution method; assay type: functional; details: dose 8 µg/ml
[29] = tested on: Acinetobacter baumannii; experiment: Synergistic antibacterial activity against ADC deleted Acinetobacter baumannii assessed as cefepime MIC at 8 ug/ml by broth microdilution method; assay type: functional; details: dose 8 µg/ml
[30] = tested on: Pseudomonas aeruginosa; experiment: Synergistic antibacterial activity against Pseudomonas aeruginosa CL232 assessed as cefepime MIC at 8 ug/ml by broth microdilution method; assay type: functional; details: dose 8 µg/ml
[31] = tested on: Klebsiella pneumoniae; experiment: Synergistic antibacterial activity against Klebsiella pneumoniae 901/1860 producing KPC-3 assessed as cefepime MIC at 8 ug/ml by broth microdilution method; assay type: functional; details: dose 8 µg/ml
[32] = tested on: Klebsiella pneumoniae; experiment: Synergistic antibacterial activity against Klebsiella pneumoniae 1108/1989 producing KPC-3 assessed as meropenem MIC at 8 ug/ml by broth microdilution method; assay type: functional; details: dose 8 µg/ml; method in brief: as §1
[33] = tested on: Klebsiella pneumoniae; experiment: Synergistic antibacterial activity against Klebsiella pneumoniae 1084/1957 producing KPC-3 assessed as meropenem MIC at 8 ug/ml by broth microdilution method; assay type: functional; details: dose 8 µg/ml; method in brief: as §1
[34] = tested on: Escherichia coli; experiment: Synergistic antibacterial activity against Escherichia coli DH10B transfected with pBC SK (-) PDC-3 assessed as meropenem MIC at 8 ug/ml by broth microdilution method; assay type: functional; details: dose 8 µg/ml; method in brief: as §1
[35] = tested on: Klebsiella pneumoniae; experiment: Synergistic antibacterial activity against Klebsiella pneumoniae 761/1723 producing KPC-3 assessed as cefepime MIC at 8 ug/ml by broth microdilution method; assay type: functional; details: dose 8 µg/ml; method in brief: as §1
[36] = tested on: Pseudomonas aeruginosa; experiment: Synergistic antibacterial activity against Pseudomonas aeruginosa CL232 assessed as meropenem MIC at 8 ug/ml by broth microdilution method; assay type: functional; details: dose 8 µg/ml
[37] = tested on: Klebsiella pneumoniae; experiment: Synergistic antibacterial activity against Klebsiella pneumoniae 935/1884 producing KPC-3 assessed as meropenem MIC at 8 ug/ml by broth microdilution method; assay type: functional; details: dose 8 µg/ml
[38] = tested on: Acinetobacter baumannii; experiment: Synergistic antibacterial activity against Acinetobacter baumannii PR420 producing OXA-23/24/40 assessed as meropenem MIC at 8 ug/ml by broth microdilution method; assay type: functional; details: dose 8 µg/ml
[39] = tested on: Klebsiella pneumoniae; experiment: Synergistic antibacterial activity against Klebsiella pneumoniae 977/1916 producing KPC-3 assessed as meropenem MIC at 8 ug/ml by broth microdilution method; assay type: functional; details: dose 8 µg/ml
[40] = tested on: Acinetobacter baumannii; experiment: Synergistic antibacterial activity against Acinetobacter baumannii PR476 producing OXA-24/40 assessed as meropenem MIC at 8 ug/ml by broth microdilution method; assay type: functional; details: dose 8 µg/ml
[41] = tested on: Pseudomonas aeruginosa; experiment: Synergistic antibacterial activity against Pseudomonas aeruginosa 776 assessed as meropenem MIC at 8 ug/ml by broth microdilution method; assay type: functional; details: dose 8 µg/ml

O.O=C(NC1CCNCC1)[C@@H]1CC[C@@H]2CN1C(=O)N2OS(=O)(=O)O [RELEBACTAM]
MIC [1]: 16 µg/mL | MIC [2]: > 16 µg/mL | MIC [3]: 0.25 µg/mL | MIC [4]: 0.5 µg/mL | MIC [5]: > 16 µg/mL | MIC [6]: ≤ 0.12 µg/mL | MIC [7]: 0.25 µg/mL | MIC [8]: ≤ 0.12 µg/mL | MIC [9]: > 16 µg/mL | MIC [10]: 0.25 µg/mL | MIC [11]: 0.25 µg/mL | MIC [12]: 16 µg/mL | MIC [13]: 8 µg/mL | MIC [14]: ≤ 0.12 µg/mL | MIC [15]: ≤ 0.12 µg/mL | MIC [16]: > 16 µg/mL | MIC [17]: 8 µg/mL | MIC [18]: > 16 µg/mL | T1/2 [19]: 39 min | MIC [20]: > 16 µg/mL | MIC [21]: > 16 µg/mL | MIC [22]: 16 µg/mL | MIC [23]: 1 µg/mL | T1/2 [24]: 12.8 min

N#C[C@@H]1CC[C@@H]2CN1C(=O)N2OS(=O)(=O)[O-].[Na+]
MIC [2]: 16 µg/mL | MIC [25]: ≤ 0.12 µg/mL | MIC [3]: 0.25 µg/mL | MIC [26]: 1 µg/mL | MIC [27]: 0.25 µg/mL | MIC [28]: 2 µg/mL | MIC [4]: 0.5 µg/mL | MIC [29]: 0.5 µg/mL | MIC [5]: 16 µg/mL | MIC [6]: ≤ 0.12 µg/mL | MIC [7]: 0.25 µg/mL | MIC [8]: ≤ 0.12 µg/mL | MIC [30]: > 16 µg/mL | MIC [31]: ≤ 0.12 µg/mL | MIC [9]: 16 µg/mL | MIC [10]: ≤ 0.12 µg/mL | MIC [11]: 0.25 µg/mL | MIC [32]: ≤ 0.12 µg/mL | MIC [12]: 16 µg/mL | MIC [13]: ≤ 0.12 µg/mL | MIC [14]: ≤ 0.12 µg/mL | MIC [15]: ≤ 0.12 µg/mL | MIC [33]: ≤ 0.12 µg/mL | MIC [34]: ≤ 0.12 µg/mL | MIC [35]: ≤ 0.12 µg/mL | MIC [16]: > 16 µg/mL | MIC [17]: 16 µg/mL | MIC [18]: 2 µg/mL | MIC [36]: > 16 µg/mL | MIC [37]: ≤ 0.12 µg/mL | T1/2 [19]: 12 min | MIC [20]: > 16 µg/mL | MIC [38]: 8 µg/mL | MIC [39]: ≤ 0.12 µg/mL | MIC [21]: > 16 µg/mL | MIC [40]: 0.25 µg/mL | MIC [22]: ≤ 0.12 µg/mL | MIC [23]: 0.5 µg/mL | T1/2 [24]: 4.1 min | MIC [41]: > 16 µg/mL
